The source of these data is paper PMC6585996 (Clinical Pharmacology in Drug Development, 2018).

The half-life is the time needed for the level to fall by half in the phase considered.

Entries after “also recorded” stand apart in the source; their conditions may differ. Read-outs that look alike come from different tables or passages of the source.

For data set [1] the following is noted: cited from earlier work.
The conditions of data set [2]: single-dose oral 30 mg, fasted conditions, cited from earlier work.
The conditions of data set [3]: cited from earlier work. This is another data set of the same source.
The test system of a further data set is serum albumin. The conditions noted are these: cited from earlier work.
The conditions of data set [4]: coadministered rifampin; cited from earlier work.
The conditions of data set [5]: cited from earlier work. This is another data set of the same source.
The format of data set [6] is in vivo, human. In a few lines:
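Healthy adults aged 18–65 years (≥50 kg, BMI 18.5–31.0 kg/m2) were randomised 1:1 to a two-period crossover. Each received a single oral 30 mg tablet after ≥10 h fasting or within 30 min of a high-fat meal (~53% fat, ~870 calories), with a 14-day washout. Plasma was sampled predose to 168 h and assayed by protein precipitation plus LC-MS/MS (LLOQ 25 ng/mL, ULOQ 25,000 ng/mL). Parameters were noncompartmental. GLS mean ratios (90% CI) came from a mixed-effects model with treatment and period as fixed effects and participant as random.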

The conditions of data set [7]: 30 mg with a moderate-fat meal; ref Supplemental Data; cited from earlier work.
Data set [8] can be described thus: Safety assessments in the phase 1 food-effect study. Format: in vivo, human.
Data set [9] relates to uridine diphosphate glucuronosyltransferase (UGT)1A1, UGT1A9. The conditions noted are these: forms glucuronic acid conjugates; minor contribution by UGT1A9; cited from earlier work.
For data set [10] the following is noted: 10‐ and 30‐mg doses, early prototype formulations; ref Supplemental Data; cited from earlier work.
The subject of the next data set is HIV‐1. Particulars: cited from earlier work.
The test system of another data set is OATP. Particulars: cited from earlier work.
The conditions of data set [11]: cited from earlier work. This is another data set of the same source.
Where [12] appears, read: 30-mg single oral dose, high-fat meal, n = 21.
Where [13] appears, read: Fasted State vs High‐Fat Meal, 30-mg single dose, n = 21.
Where [14] appears, read: high-fat meal compared with fasting state, 30 mg oral.

For the compound `Cc1nnc(C(=O)NC(C)(C)c2nc(C(=O)NCc3ccc(F)cc3)c(O)c(=O)n2C)o1` [Raltegravir], the “increase in AUC from time 0 to 12 hours” value in data set [1] (raltegravir 400 mg twice daily with a high-fat meal) is 2 fold. Further, the “increase in AUC from time 0 to last observation” value in data set [1] (raltegravir 1200 mg (2 × 600 mg) once daily, following a high-fat meal) is on record as 1.9%. In data set [1] (raltegravir 1200 mg (2 × 600 mg) once daily, following a low-fat meal), the “decrease in AUC from time 0 to last observation” value is reported as 42%.
Turning to `C[C@H]1CO[C@@H]2Cn3cc(C(=O)NCc4ccc(F)cc4F)c(=O)c(O)c3C(=O)N12` [cabotegravir, Cabotegravir], the AUC(0-inf) in [2] (read-out: AUC0‐∞) was 146 µg·h/mL. Moreover, in [2], the “median time to peak plasma concentration (tmax)” value is 2 h and the “plasma apparent terminal‐phase half‐life (t1/2)” value is “approximately 38.5 hours”. For the same compound, in data set [3], the “Biopharmaceutics Drug Disposition Classification System class” value was “class 2” and the passive permeability result is “high”. For the same compound, the “binding to serum albumin” value in the data set on serum albumin was “highly bound”. In addition, the “effect of rifampin on cabotegravir exposures” value in data set [4] was “significantly reduced”. In addition, the “dose proportionality of trough concentration” value in data set [5] is on record as “increase in proportional to dose”. Besides, the “dose proportionality of AUC and Cmax” value in [5] (dose increased from 30 to 60 mg, ref Supplemental Data) is “less‐than‐dose‐proportional”. Besides, in data set [6] (30 mg oral, high-fat meal vs fasting), the “effect of high-fat meal on tmax and t1/2” value was “Neither tmax nor t1/2 was affected”. The “CL/F, Mean (SD)” value in [6] (30-mg single oral dose, fasted state, n = 21) was 0.218 (0.0611) L/h. In addition, in [6] (setting [12]), the “CL/F, Mean (SD)” value is 0.191 (0.0553) L/h and the “t1/2, Mean (SD)” value is given as 41.1 (6.57) h. Besides, in data set [6] (2 hours after dosing, fasting conditions, 30 mg oral), the “peak concentration of the one participant excluded from PK analysis” value stood at 0.0987 µg/mL. In [6] (setting [13]), the “AUC0‐∞, GLS Mean Ratio (90% CI)” value is 1.14 (1.02‐1.28); the “C24, GLS Mean Ratio (90% CI)” value is 1.17 (1.04‐1.30); the “CL/F, GLS Mean Ratio (90% CI)” value was 0.875 (0.785‐0.977); the “Cmax, GLS Mean Ratio (90% CI)” value is reported as 1.14 (1.03‐1.27). Further, the “t1/2, GLS Mean Ratio (90% CI)” value in data set [6] (setting [13]) was 0.997 (0.964‐1.03). Besides, the quantifiable predose concentrations in data set [6] (crossover periods, 14-day washout) was < 5 % of their respective Cmax values. Further, the “decrease in CL/F” value in data set [6] (high-fat meal compared with after fasting, 30 mg oral) amounted to 13%. Also, in data set [6] (setting [14]), the “increase in maximal drug concentration” value turned out to be 14% and the “increase in plasma area under the concentration‐time curve” value came out at 14%. Further, in [6] (human, plasma, po, 30 mg), the half-life is 41.1 h. Further, the “half‐life, geometric mean (95% confidence interval)” value in data set [7] was 38.6 h. Also, the “treatment‐emergent laboratory abnormalities” value in data set [8] (grade 2 hypoglycemia, grade 3 increased direct bilirubin) is 2 participants. Besides, the “electrocardiographic or vital sign abnormalities reported as AEs” value in [8] (single 30-mg oral doses) was “No clinically significant electrocardiographic or vital sign abnormalities”. Besides, in data set [8] (single 30-mg oral doses, fasted and fed, healthy adults), the “adverse events (grade 3/4, drug-related, serious, leading to discontinuation)” value is “No grade 3/4 adverse events (AEs), drug‐related AEs, or AEs leading to discontinuation were reported; also recorded: no AEs or serious AEs that led to discontinuation of the study drug”. Moreover, the metabolizing enzymes entry in data set [9] was “primarily metabolized by uridine diphosphate glucuronosyltransferase (UGT)1A1”. Besides, the “effect of a moderate-fat meal (30% fat, ∼670 calories) on PK” value in data set [10] is reported as “did not significantly affect”. Besides, the “in vitro protein‐adjusted 90% inhibitory concentration” value in the data set with HIV‐1 is recorded as 166 ng/mL. The “substrate for intestinal uptake transporters such as OATP” value in the data set with OATP was “not a substrate”.
Turning to `C[C@@H]1CCO[C@H]2Cn3cc(C(=O)NCc4ccc(F)cc4F)c(=O)c(O)c3C(=O)N12` [Dolutegravir], the “increase in plasma AUC0‐∞” value is 66% in data set [11] (single-dose dolutegravir 50 mg with high-fat meal), 33% in data set [11] (single-dose dolutegravir 50 mg with low-fat meal) and 41% in data set [11] (single-dose dolutegravir 50 mg with moderate-fat meal).
